{"source": "ChEMBL document CHEMBL1146851", "about": "“Discovery of 2-pyrimidyl-5-amidothiophenes as potent inhibitors for AKT: synthesis and SAR studies” (Bioorg Med Chem Lett, 2006)", "key": {"[1]": {"target": "T1, RAC-gamma serine/threonine-protein kinase (Homo sapiens, UniProt Q9Y243)", "T1 sequence (Q9Y243 whole entry)": "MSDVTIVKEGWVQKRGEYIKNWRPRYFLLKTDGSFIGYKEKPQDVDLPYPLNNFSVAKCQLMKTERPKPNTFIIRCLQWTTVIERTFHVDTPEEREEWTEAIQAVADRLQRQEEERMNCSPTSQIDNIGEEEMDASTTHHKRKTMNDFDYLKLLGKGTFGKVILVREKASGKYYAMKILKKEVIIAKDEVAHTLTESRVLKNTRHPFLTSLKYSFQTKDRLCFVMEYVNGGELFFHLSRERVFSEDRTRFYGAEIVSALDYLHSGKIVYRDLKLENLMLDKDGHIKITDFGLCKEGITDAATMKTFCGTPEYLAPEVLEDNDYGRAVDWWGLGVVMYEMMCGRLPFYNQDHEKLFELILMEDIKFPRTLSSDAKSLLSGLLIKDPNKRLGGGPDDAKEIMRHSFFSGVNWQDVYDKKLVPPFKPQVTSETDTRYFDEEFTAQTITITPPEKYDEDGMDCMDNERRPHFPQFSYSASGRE", "experiment": "Inhibition of AKT3 in presence of 0.2 uM ATP", "procedure,_shortened": "(§1)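 Biochemical kinase IC50s, each run with ATP at or below its Km.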"}, "[2]": {"target": "RAC-alpha serine/threonine-protein kinase (Homo sapiens, UniProt P31749)", "sequence (P31749 whole entry)": "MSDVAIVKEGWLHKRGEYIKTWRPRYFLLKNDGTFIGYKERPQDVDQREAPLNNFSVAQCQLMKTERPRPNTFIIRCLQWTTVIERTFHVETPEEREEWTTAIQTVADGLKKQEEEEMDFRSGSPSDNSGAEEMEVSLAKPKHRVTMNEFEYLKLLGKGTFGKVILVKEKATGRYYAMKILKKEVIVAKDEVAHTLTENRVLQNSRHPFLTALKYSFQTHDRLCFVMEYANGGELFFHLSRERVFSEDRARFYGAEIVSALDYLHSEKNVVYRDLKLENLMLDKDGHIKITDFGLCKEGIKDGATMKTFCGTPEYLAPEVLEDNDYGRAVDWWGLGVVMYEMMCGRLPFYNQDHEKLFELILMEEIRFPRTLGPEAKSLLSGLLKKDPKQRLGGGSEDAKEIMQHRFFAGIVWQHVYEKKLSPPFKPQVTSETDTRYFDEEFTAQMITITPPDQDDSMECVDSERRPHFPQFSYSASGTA", "experiment": "Inhibition of AKT1", "procedure,_shortened": "as §1"}, "[3]": {"target": "T1, RAC-gamma serine/threonine-protein kinase", "experiment": "Inhibition of AKT3", "procedure,_shortened": "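Kinase IC50 determined in a biochemical kinase assay with ATP at or below its Km.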"}, "[4]": {"target": "T2, cAMP-dependent protein kinase (PKA) (Homo sapiens, UniProt P22694+P17612+P22612)", "experiment": "Inhibition of PKA", "format": "protein assay", "procedure,_shortened": "as §1"}, "[5]": {"target": "Mast/stem cell growth factor receptor Kit (Homo sapiens, UniProt P10721)", "sequence (P10721 whole entry)": "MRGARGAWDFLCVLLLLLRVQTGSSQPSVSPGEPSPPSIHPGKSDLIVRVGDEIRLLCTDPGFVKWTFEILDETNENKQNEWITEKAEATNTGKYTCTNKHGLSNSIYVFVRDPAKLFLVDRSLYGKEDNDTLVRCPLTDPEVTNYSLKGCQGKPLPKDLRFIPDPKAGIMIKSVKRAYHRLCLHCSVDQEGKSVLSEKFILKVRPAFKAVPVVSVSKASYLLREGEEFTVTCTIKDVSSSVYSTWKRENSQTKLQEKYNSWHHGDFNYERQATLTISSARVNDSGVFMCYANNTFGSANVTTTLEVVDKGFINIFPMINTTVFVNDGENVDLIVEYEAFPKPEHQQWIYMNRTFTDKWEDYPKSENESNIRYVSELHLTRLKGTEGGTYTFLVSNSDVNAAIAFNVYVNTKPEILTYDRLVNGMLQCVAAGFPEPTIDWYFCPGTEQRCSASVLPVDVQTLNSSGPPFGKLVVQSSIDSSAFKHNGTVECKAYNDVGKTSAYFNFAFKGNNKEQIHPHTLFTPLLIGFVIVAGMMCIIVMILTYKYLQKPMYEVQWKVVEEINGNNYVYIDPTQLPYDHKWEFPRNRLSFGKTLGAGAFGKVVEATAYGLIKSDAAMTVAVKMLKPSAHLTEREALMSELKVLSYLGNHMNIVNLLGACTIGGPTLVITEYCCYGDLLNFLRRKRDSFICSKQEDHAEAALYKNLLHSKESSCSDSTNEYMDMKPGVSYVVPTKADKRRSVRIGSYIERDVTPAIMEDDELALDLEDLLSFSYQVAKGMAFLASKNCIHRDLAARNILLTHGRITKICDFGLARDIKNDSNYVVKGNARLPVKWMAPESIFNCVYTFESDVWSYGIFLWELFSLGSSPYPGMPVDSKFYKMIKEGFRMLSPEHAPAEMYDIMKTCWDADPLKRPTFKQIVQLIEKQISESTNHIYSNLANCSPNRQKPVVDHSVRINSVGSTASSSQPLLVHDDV", "experiment": "Inhibition of Kit"}, "[6]": {"target": "Hepatocyte growth factor receptor (Homo sapiens, UniProt P08581)", "experiment": "Inhibition of Met", "procedure,_shortened": "as §1"}, "[7]": {"target": "Protein kinase C alpha type (Homo sapiens, UniProt P17252)", "experiment": "Inhibition of PKCa"}, "[8]": {"target": "Calcium/calmodulin-dependent protein kinase type II subunit alpha (Homo sapiens, UniProt Q9UQM7)", "sequence (Q9UQM7 whole entry)": "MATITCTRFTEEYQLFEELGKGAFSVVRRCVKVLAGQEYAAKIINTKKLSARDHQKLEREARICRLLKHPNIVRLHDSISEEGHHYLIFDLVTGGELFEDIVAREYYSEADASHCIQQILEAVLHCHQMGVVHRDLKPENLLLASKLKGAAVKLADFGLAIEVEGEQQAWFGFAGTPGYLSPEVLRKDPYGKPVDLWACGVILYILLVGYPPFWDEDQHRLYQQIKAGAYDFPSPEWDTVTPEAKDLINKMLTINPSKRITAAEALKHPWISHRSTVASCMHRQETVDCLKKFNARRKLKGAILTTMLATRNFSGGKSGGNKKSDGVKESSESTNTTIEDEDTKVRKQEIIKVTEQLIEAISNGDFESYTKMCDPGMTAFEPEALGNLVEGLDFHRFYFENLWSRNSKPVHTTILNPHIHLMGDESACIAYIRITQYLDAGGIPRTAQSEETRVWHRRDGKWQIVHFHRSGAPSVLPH", "experiment": "Inhibition of CamK2alpha", "procedure,_shortened": "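IC50 from an in vitro kinase assay with ATP at or below its Km.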"}, "[9]": {"target": "Mitogen-activated protein kinase 3 (Homo sapiens, UniProt P27361)", "sequence (P27361 whole entry)": "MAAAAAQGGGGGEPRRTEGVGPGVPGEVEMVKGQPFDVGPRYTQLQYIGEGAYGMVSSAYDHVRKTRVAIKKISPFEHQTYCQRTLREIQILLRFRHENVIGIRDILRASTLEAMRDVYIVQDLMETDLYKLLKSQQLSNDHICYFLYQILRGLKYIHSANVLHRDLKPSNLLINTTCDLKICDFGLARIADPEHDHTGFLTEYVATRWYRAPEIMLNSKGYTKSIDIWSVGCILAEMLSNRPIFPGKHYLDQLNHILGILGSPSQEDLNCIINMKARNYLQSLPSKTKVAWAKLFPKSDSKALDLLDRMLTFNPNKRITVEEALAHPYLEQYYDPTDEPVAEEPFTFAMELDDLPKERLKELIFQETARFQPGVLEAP", "experiment": "Inhibition of ERK1", "procedure,_shortened": "as §1"}, "[10]": {"target": "RAF proto-oncogene serine/threonine-protein kinase (Homo sapiens, UniProt P04049)", "sequence (P04049 whole entry)": "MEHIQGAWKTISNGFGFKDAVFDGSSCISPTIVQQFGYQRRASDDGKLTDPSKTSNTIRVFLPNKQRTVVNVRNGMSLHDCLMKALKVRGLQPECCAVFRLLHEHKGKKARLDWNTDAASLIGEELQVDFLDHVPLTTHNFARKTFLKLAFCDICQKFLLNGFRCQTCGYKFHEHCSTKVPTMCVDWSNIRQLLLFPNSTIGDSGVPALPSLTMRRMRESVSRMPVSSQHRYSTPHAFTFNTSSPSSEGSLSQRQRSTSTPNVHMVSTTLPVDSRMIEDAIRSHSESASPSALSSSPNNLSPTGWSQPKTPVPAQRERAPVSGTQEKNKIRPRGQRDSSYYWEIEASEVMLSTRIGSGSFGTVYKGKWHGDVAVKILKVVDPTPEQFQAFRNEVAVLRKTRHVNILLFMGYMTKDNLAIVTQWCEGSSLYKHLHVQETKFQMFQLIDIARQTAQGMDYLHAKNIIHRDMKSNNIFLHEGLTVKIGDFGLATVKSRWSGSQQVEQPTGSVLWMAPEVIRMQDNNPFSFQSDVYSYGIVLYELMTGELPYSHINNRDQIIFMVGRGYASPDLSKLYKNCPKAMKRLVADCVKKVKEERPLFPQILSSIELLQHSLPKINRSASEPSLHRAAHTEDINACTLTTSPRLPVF", "experiment": "Inhibition of RAF1", "procedure,_shortened": "as §1"}, "DOV13": {"system": "DOV13", "experiment": "Antiproliferative activity against human DOV13 cell line", "format": "functional, cell-based"}, "[11]": {"target": "T3, Serine/threonine-protein kinase AKT (Homo sapiens, UniProt P31751+Q9Y243+P31749)", "experiment": "Activity against AKT-mediated GSK3 S9P phosphorylation in human DOV13 cell line", "format": "functional, cell-based"}, "[12]": {"target": "T3, Serine/threonine-protein kinase AKT", "experiment": "Activity against AKT-mediated PRAS40 T246P phosphorylation in human DOV13 cell line", "format": "functional, cell-based"}, "[13]": {"target": "T2, cAMP-dependent protein kinase (PKA)", "experiment": "Inhibitory activity against PKA in human UACC903 cell line at 10 nM", "format": "functional, cell-based", "conditions": "UACC-903", "procedure,_shortened": "(§2)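 UACC903 melanoma cells were pre-incubated with the test compound at various concentrations for 45 min, then stimulated with 7 μM forskolin for 15 min before lysis. Lysates were Western blotted for phospho-VASP as the PKA read-out, with phospho-MDM2 as the AKT read-out.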"}, "[14]": {"target": "T2, cAMP-dependent protein kinase (PKA)", "experiment": "Inhibitory activity against PKA in human UACC903 cell line at 33 nM", "format": "functional, cell-based", "conditions": "UACC-903", "procedure,_shortened": "as §2"}, "[15]": {"target": "T3, Serine/threonine-protein kinase AKT", "experiment": "Activity against AKT-mediated S6RP S235/236P phosphorylation in human DOV13 cell line", "format": "functional, cell-based"}}, "note": "Activity calls are given as the source filed them. The calls are words filed in the database; no cut-off is given here."}
{"smiles": "CNc1nccc(-c2ccc(C(=O)N[C@H](CCN)Cc3ccc(Cl)cc3Cl)s2)n1", "values": [{"measurement": "IC50", "setting": "[1]", "value": 27, "unit": "nM"}]}
{"smiles": "CCCNc1nccc(-c2ccc(C(=O)NCCc3ccc(Cl)cc3Cl)s2)n1", "values": [{"measurement": "IC50", "setting": "[1]", "value": "> 25000", "unit": "nM"}]}
{"smiles": "CN(C)c1nccc(-c2ccc(C(=O)NCCc3ccc(Cl)cc3Cl)s2)n1", "values": [{"measurement": "IC50", "setting": "[1]", "value": "> 25000", "unit": "nM"}]}
{"smiles": "CNc1nccc(-c2ccc(C(=O)NCCc3ccncc3)s2)n1", "values": [{"measurement": "IC50", "setting": "[1]", "value": "> 25000", "unit": "nM"}]}
{"smiles": "CNc1nccc(-c2ccc(C(=O)NCCc3ccccc3)s2)n1", "values": [{"measurement": "IC50", "setting": "[1]", "value": 5000, "unit": "nM"}]}
{"smiles": "Nc1nccc(-c2ccc(C(=O)NCCc3ccc(Cl)cc3Cl)s2)n1", "values": [{"measurement": "IC50", "setting": "[1]", "value": 610, "unit": "nM"}]}
{"smiles": "CNc1nccc(-c2ccc(C(=O)NCCc3ccc(S(N)(=O)=O)cc3)s2)n1", "values": [{"measurement": "IC50", "setting": "[1]", "value": 19000, "unit": "nM"}]}
{"smiles": "CNc1nccc(-c2ccc(C(=O)NC[C@@H](N)c3ccccc3)s2)n1", "values": [{"measurement": "IC50", "setting": "[1]", "value": 2800, "unit": "nM"}]}
{"smiles": "CCNc1nccc(-c2ccc(C(=O)NCCc3ccc(Cl)cc3Cl)s2)n1", "values": [{"measurement": "IC50", "setting": "[1]", "value": 1500, "unit": "nM"}]}
{"smiles": "CNc1nccc(-c2ccc(C(=O)NCCc3ccccc3Cl)s2)n1", "values": [{"measurement": "IC50", "setting": "[1]", "value": 2900, "unit": "nM"}]}
{"smiles": "CNc1nccc(-c2ccc(C(=O)Nc3ccc(F)cc3)s2)n1", "values": [{"measurement": "IC50", "setting": "[1]", "value": "> 25000", "unit": "nM"}]}
{"smiles": "CNc1nccc(-c2ccc(C(=O)NCCc3ccc(Br)cc3)s2)n1", "values": [{"measurement": "IC50", "setting": "[1]", "value": 2600, "unit": "nM"}]}
{"smiles": "CNc1nccc(-c2ccc(NC(=O)NCc3ccc(Cl)cc3Cl)s2)n1", "values": [{"measurement": "IC50", "setting": "[1]", "value": 2100, "unit": "nM"}]}
{"smiles": "CNc1nccc(-c2ccc(C(=O)N[C@H](C)Cc3ccc(Cl)cc3Cl)s2)n1", "values": [{"measurement": "IC50", "setting": "[1]", "value": 820, "unit": "nM"}]}
{"smiles": "CNc1nccc(-c2ccc(CNCCc3ccc(Cl)cc3Cl)s2)n1", "values": [{"measurement": "IC50", "setting": "[1]", "value": 5200, "unit": "nM"}]}
{"smiles": "CNc1nccc(-c2ccc(NC(=O)OCc3ccc(F)cc3)s2)n1", "values": [{"measurement": "IC50", "setting": "[1]", "value": 7400, "unit": "nM"}]}
{"smiles": "CNc1nccc(-c2ccc(S(=O)(=O)NCCc3ccc(Cl)cc3Cl)s2)n1", "values": [{"measurement": "IC50", "setting": "[1]", "value": "> 25000", "unit": "nM"}]}
{"smiles": "CNc1nccc(-c2ccc(C(=O)N[C@@H](Cc3ccc(Cl)cc3Cl)CN(C)C)s2)n1", "values": [{"measurement": "IC50", "setting": "[1]", "value": 11, "unit": "nM"}]}
{"smiles": "CNc1nccc(-c2ccc(C(=O)N[C@H](CN)Cc3ccc(Cl)cc3Cl)s2)n1", "values": [{"measurement": "IC50", "setting": "[2]", "value": 6, "unit": "nM"}, {"measurement": "IC50", "setting": "[3]", "value": 3, "unit": "nM"}, {"measurement": "IC50", "setting": "[4]", "value": 0.1, "unit": "nM"}, {"measurement": "IC50", "setting": "[5]", "value": 110, "unit": "nM"}, {"measurement": "IC50", "setting": "[6]", "value": 1100, "unit": "nM"}, {"measurement": "IC50", "setting": "[7]", "value": 66, "unit": "nM"}, {"measurement": "IC50", "setting": "[8]", "value": 8000, "unit": "nM"}, {"measurement": "IC50", "setting": "[9]", "value": 400, "unit": "nM"}, {"measurement": "IC50", "setting": "[10]", "value": "> 10000", "unit": "nM"}, {"measurement": "EC50", "setting": "DOV13", "value": 1000, "unit": "nM"}, {"measurement": "EC50", "setting": "[11]", "value": 320, "unit": "nM"}, {"measurement": "EC50", "setting": "[12]", "value": 160, "unit": "nM"}, {"measurement": "Activity", "setting": "[13]", "value": "Active"}, {"measurement": "Activity", "setting": "[14]", "value": "Active"}, {"measurement": "EC50", "setting": "[15]", "value": 370, "unit": "nM"}]}
{"smiles": "CNc1nccc(-c2ccc(C(=O)NC(CN)Cc3ccc(Cl)cc3Cl)s2)n1", "note": "(stereo unspecified)", "values": [{"measurement": "IC50", "setting": "[1]", "value": 4.8, "unit": "nM"}]}
{"smiles": "CNc1nccc(-c2ccc(C(=O)NCCc3ccc(Cl)cc3Cl)s2)n1", "values": [{"measurement": "IC50", "setting": "[1]", "value": 990, "unit": "nM"}]}
{"smiles": "CNc1nccc(-c2ccc(C(=O)NCc3ccc(F)cc3)s2)n1", "values": [{"measurement": "IC50", "setting": "[1]", "value": 4700, "unit": "nM"}]}
{"smiles": "CNc1nccc(-c2ccc(C(=O)NCCN)s2)n1", "values": [{"measurement": "IC50", "setting": "[1]", "value": 1300, "unit": "nM"}]}
{"smiles": "CNc1nccc(-c2ccc(C(=O)NCCc3ccc(Cl)cc3)s2)n1", "values": [{"measurement": "IC50", "setting": "[1]", "value": 1100, "unit": "nM"}]}
{"smiles": "CNc1nccc(-c2ccc(C(=O)NCCCc3ccc(F)cc3)s2)n1", "values": [{"measurement": "IC50", "setting": "[1]", "value": 18000, "unit": "nM"}]}
{"smiles": "CCC(CNC(=O)c1ccc(-c2ccnc(NC)n2)s1)c1ccc(Cl)cc1Cl", "note": "(stereo unspecified)", "values": [{"measurement": "IC50", "setting": "[1]", "value": 1000, "unit": "nM"}]}
{"smiles": "CNc1nccc(-c2ccc(C(=O)N[C@@H](Cc3ccc(Cl)cc3Cl)C(=O)OC)s2)n1", "values": [{"measurement": "IC50", "setting": "[1]", "value": 2400, "unit": "nM"}]}
{"smiles": "CNc1nccc(-c2ccc(NC(=O)CCc3ccc(F)cc3)s2)n1", "values": [{"measurement": "IC50", "setting": "[1]", "value": 2300, "unit": "nM"}]}
{"smiles": "CNc1nccc(-c2ccc(C(=O)N[C@H](CO)Cc3ccc(Cl)cc3Cl)s2)n1", "values": [{"measurement": "IC50", "setting": "[1]", "value": 280, "unit": "nM"}]}
{"smiles": "CNc1nccc(-c2ccc(C(=O)NCCc3cccc(Cl)c3)s2)n1", "values": [{"measurement": "IC50", "setting": "[1]", "value": 5400, "unit": "nM"}]}
{"smiles": "CNc1nccc(-c2ccc(C(=O)NCC(C)c3ccc(Cl)cc3Cl)s2)n1", "note": "(stereo unspecified)", "values": [{"measurement": "IC50", "setting": "[1]", "value": 660, "unit": "nM"}]}
{"smiles": "CNc1nccc(-c2ccc(C(=O)NCCc3ccc(C)cc3)s2)n1", "values": [{"measurement": "IC50", "setting": "[1]", "value": "> 25000", "unit": "nM"}]}
{"smiles": "CNc1nccc(-c2ccc(C(=O)N[C@@H](CN)Cc3ccc(Cl)cc3Cl)s2)n1", "values": [{"measurement": "IC50", "setting": "[1]", "value": 240, "unit": "nM"}]}
{"smiles": "CNc1nccc(-c2ccc(C(=O)NCCc3ccc(F)cc3)s2)n1", "values": [{"measurement": "IC50", "setting": "[1]", "value": 3000, "unit": "nM"}]}
{"smiles": "CNc1nccc(-c2ccc(C(=O)NCC(c3ccccc3)c3ccccc3)s2)n1", "values": [{"measurement": "IC50", "setting": "[1]", "value": "> 25000", "unit": "nM"}]}
{"smiles": "CNc1nccc(-c2ccc(C(=O)NCCc3ccc(OC)cc3)s2)n1", "values": [{"measurement": "IC50", "setting": "[1]", "value": "> 25000", "unit": "nM"}]}
{"smiles": "CNc1nccc(-c2ccc(C(=O)NCCN(C)C)s2)n1", "values": [{"measurement": "IC50", "setting": "[1]", "value": 7000, "unit": "nM"}]}
